In ChEMBL document CHEMBL2424574, “Structure-activity relationships and pharmacophore model of a noncompetitive pyrazoline containing class of GluN2C/GluN2D selective antagonists” (J Med Chem, 2013):

Columns and labels:
[1] = organism: Rattus norvegicus; experiment: Selectivity ratio of IC50 for recombinant rat GluN2A receptor to IC50 for recombinant rat GluN2D receptor
How it was run: (§1)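 Rat GluN1 co-expressed with GluN2A, GluN2B or GluN2D in Xenopus oocytes. Two-electrode voltage clamp at −40 mV in 90 NaCl, 1 KCl, 0.5 BaCl2, 0.005 EDTA, 10 HEPES (mM), pH 7.4, 23 °C; final DMSO 0.1–0.05%. IC50s came from Hill fits to averaged composite concentration-response curves (5–24 oocytes, 2–4 frogs). Ratio is GluN2A or GluN2B IC50 over GluN2D IC50.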

[2] = biological target: Glutamate receptor ionotropic, NMDA 2C (Rattus norvegicus, UniProt P35439+Q00961); experiment: Negative allosteric modulation of recombinant rat GluN2C receptor expressed in Xenopus laevis oocytes by two-electrode voltage clamp method; format: cell-based, Oocyte
How it was run: (§2)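 Two-electrode voltage clamp of Xenopus oocytes expressing rat GluN1 with GluN2A, 2B, 2C or 2D. Holding potential −40 mV in recording solution (mM: 90 NaCl, 1 KCl, 0.5 BaCl2, 0.005 EDTA, 10 HEPES, pH 7.4, 23 °C). Compounds diluted from 20 mM DMSO stocks to 0.05–0.1% final DMSO. IC50 from a Hill fit to the averaged composite concentration–response curve, 5–24 oocytes from 2–4 frogs.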

[3] = biological target: Glutamate receptor ionotropic, NMDA 2D (Rattus norvegicus, UniProt P35439+Q62645); experiment: Negative allosteric modulation of recombinant rat GluN2D receptor expressed in Xenopus laevis oocytes by two-electrode voltage clamp method; format: cell-based, Oocyte; how it was run: as §2
[4] = organism: Rattus norvegicus; experiment: Selectivity ratio of IC50 for recombinant rat GluN2B receptor to IC50 for recombinant rat GluN2D receptor; how it was run: as §1
[5] = biological target: Glutamate receptor ionotropic, NMDA 2B (Rattus norvegicus, UniProt P35439+Q00960); experiment: Negative allosteric modulation of recombinant rat GluN2B receptor expressed in Xenopus laevis oocytes by two-electrode voltage clamp method; format: cell-based, Oocyte; how it was run: as §2
[6] = biological target: Glutamate receptor ionotropic, NMDA 2A (Rattus norvegicus, UniProt P35439+Q00959); experiment: Negative allosteric modulation of recombinant rat GluN2A receptor expressed in Xenopus laevis oocytes by two-electrode voltage clamp method; format: cell-based, Oocyte; how it was run: as §2

Glutamate receptor ionotropic, NMDA 2C, sequence (Q00961 whole entry, one chain of several): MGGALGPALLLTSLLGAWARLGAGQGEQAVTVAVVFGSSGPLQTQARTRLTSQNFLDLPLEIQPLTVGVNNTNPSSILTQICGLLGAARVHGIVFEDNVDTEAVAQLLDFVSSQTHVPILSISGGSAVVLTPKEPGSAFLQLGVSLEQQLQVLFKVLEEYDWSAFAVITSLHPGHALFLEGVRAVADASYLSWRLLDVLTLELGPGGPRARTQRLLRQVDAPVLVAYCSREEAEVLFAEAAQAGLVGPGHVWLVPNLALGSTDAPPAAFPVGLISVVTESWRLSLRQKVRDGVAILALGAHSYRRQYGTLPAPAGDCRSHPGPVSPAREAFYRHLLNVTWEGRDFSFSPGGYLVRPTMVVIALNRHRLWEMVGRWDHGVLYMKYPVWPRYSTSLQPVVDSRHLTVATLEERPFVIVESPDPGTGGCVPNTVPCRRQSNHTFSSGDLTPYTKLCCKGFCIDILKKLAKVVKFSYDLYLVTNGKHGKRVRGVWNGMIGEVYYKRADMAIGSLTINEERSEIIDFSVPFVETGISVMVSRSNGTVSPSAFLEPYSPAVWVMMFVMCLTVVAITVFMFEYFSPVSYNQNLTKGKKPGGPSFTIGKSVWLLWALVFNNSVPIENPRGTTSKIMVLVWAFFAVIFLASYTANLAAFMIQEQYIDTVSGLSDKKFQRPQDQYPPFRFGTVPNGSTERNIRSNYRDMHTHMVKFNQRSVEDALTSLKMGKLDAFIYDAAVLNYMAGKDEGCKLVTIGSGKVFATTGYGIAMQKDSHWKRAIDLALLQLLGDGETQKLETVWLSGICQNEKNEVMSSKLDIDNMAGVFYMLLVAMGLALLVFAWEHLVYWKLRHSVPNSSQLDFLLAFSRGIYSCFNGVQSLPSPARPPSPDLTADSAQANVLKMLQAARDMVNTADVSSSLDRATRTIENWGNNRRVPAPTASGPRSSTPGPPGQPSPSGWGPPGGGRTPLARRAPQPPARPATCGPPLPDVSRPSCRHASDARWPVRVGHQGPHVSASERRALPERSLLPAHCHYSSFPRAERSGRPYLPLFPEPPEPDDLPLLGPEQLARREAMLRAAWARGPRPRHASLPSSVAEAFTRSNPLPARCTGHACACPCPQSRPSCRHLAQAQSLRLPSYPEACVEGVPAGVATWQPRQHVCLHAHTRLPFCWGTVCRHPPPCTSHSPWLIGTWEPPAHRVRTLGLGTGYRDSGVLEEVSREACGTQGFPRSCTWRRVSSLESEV
Glutamate receptor ionotropic, NMDA 2B, sequence (Q00960 whole entry, one chain of several): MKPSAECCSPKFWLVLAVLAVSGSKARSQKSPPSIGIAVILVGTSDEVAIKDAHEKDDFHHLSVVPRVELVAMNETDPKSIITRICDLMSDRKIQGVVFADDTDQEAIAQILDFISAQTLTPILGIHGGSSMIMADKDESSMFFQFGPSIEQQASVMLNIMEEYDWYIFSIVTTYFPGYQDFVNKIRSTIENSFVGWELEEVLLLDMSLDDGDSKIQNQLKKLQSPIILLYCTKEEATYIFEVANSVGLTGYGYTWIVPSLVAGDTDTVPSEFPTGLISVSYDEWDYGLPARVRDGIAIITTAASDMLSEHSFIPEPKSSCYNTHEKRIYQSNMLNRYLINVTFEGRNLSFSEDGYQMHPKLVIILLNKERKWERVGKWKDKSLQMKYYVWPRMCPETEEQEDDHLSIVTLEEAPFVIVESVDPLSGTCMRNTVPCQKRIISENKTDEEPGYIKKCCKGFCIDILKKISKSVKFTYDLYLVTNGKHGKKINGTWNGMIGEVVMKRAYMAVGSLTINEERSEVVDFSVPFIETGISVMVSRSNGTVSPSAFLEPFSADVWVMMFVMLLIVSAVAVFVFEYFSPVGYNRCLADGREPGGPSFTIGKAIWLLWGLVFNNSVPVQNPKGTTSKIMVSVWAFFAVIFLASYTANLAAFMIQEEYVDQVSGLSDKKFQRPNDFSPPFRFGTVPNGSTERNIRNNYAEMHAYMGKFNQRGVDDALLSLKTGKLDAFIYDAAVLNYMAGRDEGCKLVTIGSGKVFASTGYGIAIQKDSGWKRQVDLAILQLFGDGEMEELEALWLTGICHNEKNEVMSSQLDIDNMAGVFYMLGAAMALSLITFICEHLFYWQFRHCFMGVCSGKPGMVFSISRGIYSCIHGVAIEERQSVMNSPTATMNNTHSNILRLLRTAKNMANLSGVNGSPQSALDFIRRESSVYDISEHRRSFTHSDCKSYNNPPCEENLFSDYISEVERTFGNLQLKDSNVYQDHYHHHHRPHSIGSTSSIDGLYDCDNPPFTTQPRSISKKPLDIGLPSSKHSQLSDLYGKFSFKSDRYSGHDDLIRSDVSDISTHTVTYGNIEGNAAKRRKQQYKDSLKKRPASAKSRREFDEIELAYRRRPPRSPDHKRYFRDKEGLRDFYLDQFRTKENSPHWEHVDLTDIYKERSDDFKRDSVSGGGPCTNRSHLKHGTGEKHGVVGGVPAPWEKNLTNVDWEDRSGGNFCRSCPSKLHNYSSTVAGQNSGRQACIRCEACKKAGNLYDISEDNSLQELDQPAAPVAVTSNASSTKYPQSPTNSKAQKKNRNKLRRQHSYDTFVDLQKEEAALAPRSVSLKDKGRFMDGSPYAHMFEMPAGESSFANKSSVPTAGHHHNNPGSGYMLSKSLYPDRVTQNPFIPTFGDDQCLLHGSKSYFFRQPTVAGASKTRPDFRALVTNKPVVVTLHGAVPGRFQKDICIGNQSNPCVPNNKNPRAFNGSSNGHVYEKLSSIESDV
Glutamate receptor ionotropic, NMDA 2D, sequence (Q62645 whole entry, one chain of several): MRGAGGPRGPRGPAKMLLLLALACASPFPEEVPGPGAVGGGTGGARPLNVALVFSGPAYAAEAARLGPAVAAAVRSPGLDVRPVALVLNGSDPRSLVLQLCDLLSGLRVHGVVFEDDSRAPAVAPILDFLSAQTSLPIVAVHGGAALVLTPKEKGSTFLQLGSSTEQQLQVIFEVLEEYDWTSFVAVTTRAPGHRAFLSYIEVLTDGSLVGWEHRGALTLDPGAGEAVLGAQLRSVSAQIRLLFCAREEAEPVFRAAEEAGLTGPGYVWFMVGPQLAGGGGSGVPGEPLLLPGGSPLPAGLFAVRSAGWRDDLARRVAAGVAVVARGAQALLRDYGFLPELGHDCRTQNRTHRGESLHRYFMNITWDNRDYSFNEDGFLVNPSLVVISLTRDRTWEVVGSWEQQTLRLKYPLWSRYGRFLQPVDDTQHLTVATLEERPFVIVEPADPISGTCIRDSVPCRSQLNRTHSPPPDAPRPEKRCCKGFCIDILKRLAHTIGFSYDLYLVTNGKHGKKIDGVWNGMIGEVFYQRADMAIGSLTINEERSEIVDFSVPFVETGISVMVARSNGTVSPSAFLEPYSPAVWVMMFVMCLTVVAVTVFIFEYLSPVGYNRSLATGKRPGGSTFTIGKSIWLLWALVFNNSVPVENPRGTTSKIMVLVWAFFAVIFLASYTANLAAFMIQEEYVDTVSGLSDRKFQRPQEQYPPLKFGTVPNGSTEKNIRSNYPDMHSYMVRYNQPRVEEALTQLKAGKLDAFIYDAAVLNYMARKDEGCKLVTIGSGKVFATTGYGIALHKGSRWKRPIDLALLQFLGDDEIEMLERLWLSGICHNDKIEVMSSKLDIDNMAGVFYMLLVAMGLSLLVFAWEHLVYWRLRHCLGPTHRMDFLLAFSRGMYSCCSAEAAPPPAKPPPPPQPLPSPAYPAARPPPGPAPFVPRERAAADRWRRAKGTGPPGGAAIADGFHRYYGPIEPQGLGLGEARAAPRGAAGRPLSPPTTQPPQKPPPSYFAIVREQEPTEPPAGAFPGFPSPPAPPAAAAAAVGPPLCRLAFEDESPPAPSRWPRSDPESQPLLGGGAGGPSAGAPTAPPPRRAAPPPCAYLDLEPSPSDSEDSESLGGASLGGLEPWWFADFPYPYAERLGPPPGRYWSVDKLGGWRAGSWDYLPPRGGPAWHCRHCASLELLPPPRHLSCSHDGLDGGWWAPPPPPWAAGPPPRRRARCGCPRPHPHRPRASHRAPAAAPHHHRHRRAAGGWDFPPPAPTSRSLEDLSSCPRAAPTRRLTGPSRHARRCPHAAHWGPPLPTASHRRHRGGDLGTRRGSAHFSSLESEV

SMILES | Ratio IC50 [1] | IC50 [2] [µM] | IC50 [3] [µM] | Ratio IC50 [4] | IC50 [5] [µM] | IC50 [6] [µM]
NC(=O)CCC(=O)N1N=C(c2c(-c3ccc(Cl)cc3)c3ccccc3[nH]c2=O)CC1c1ccc(Cl)cc1 (stereo not drawn) | 31 | 2 | 1.1 | 18 | 20 | 34
O=C(O)CCC(=O)N1N=C(c2c(-c3ccccc3)c3cc(Cl)ccc3[nH]c2=O)CC1c1ccc([N+](=O)[O-])cc1 (stereo not drawn) | 85 | 0.9 | 1.1 | 42 | 45 | 91
O=C(O)CCC(=O)N1N=C(c2c(-c3ccc(Cl)cc3)c3ccccc3[nH]c2=O)CC1c1ccccc1 (stereo not drawn) | 4 | 13 | 11 | 13 | 143 | 49
O=C(O)CCCC(=O)N1N=C(c2c(-c3ccccc3)c3cc(Cl)ccc3[nH]c2=O)CC1c1ccc([N+](=O)[O-])cc1 (stereo not drawn) | 10 | 10 | 11 | 8 | 92 | 109
O=C(O)CCC(=O)N1N=C(c2c(-c3ccc(Br)cc3)c3ccccc3[nH]c2=O)CC1c1ccccc1 (stereo not drawn) | 7 | 10 | 9.1 | 12 | 113 | 64
Cc1ccc(-c2c(C3=NN(C(=O)CCC(=O)O)C(c4ccc(Cl)cc4)C3)c(=O)[nH]c3ccccc23)cc1 (stereo not drawn) | 24 | 2.5 | 1.4 | 30 | 42 | 33
O=C(O)/C=C\C(=O)N1N=C(c2c(-c3ccccc3)c3cc(Cl)ccc3[nH]c2=O)CC1c1ccc(Br)cc1 (stereo not drawn) | 15 | 8.9 | 5 | 7 | 37 | 74
O=C(O)CCC(=O)N1N=C(c2c(-c3ccc(C(F)(F)F)cc3)c3ccccc3[nH]c2=O)CC1c1ccc(Cl)cc1 (stereo not drawn) | 10 | 3.6 | 2.8 | 14 | 39 | 29
O=C(O)CCC(=O)N1N=C(c2c(-c3ccc(F)c(Cl)c3)c3ccccc3[nH]c2=O)CC1c1ccc(Cl)cc1 (stereo not drawn) | 19 | 1.4 | 1 | 34 | 34 | 19
COc1ccc(-c2c(C3=NN(C(=O)CCC(=O)O)C(c4ccc(Cl)cc4)C3)c(=O)[nH]c3ccccc23)cc1 (stereo not drawn) | 27 | 5 | 2.3 | 33 | 75 | 62
COc1cccc(-c2c(C3=NN(C(=O)CCC(=O)O)C(c4ccc(Cl)cc4)C3)c(=O)[nH]c3ccccc23)c1 (stereo not drawn) | 24 | 7.8 | 4.5 | 34 | 152 | 110
O=C(O)CCC(=O)N1N=C(c2c(-c3ccccc3)c3cc(Cl)ccc3[nH]c2=O)CC1c1ccc(C(F)(F)F)cc1 (stereo not drawn) | 20 | 5 |  | 13 | 54 | 80
O=C(O)CCC(=O)N1N=C(c2c(-c3cc(F)cc(F)c3)c3ccccc3[nH]c2=O)CC1c1ccc(Cl)cc1 (stereo not drawn) | 26 | 1.1 | 0.81 | 123 | 100 | 21
O=C(O)CCC(=O)N1N=C(c2c(-c3cc(Cl)cc(Cl)c3)c3ccccc3[nH]c2=O)CC1c1ccc(Cl)cc1 (stereo not drawn) | 8 | 0.78 | 0.7 | 19 | 13 | 5.5
O=C(O)CCCN1N=C(c2c(-c3ccc(Cl)cc3)c3ccccc3[nH]c2=O)CC1c1ccc(Cl)cc1 (stereo not drawn) | 34 |  |  | 31 | 53 | 58
O=C(O)CCC(=O)N1N=C(c2c(-c3cccc(F)c3)c3ccccc3[nH]c2=O)CC1c1ccc(Cl)cc1 (stereo not drawn) | 67 | 1.1 | 0.69 | 101 | 70 | 46
Cc1cccc(-c2c(C3=NN(C(=O)CCC(=O)O)C(c4ccc(Cl)cc4)C3)c(=O)[nH]c3ccccc23)c1 (stereo not drawn) | 13 | 4 | 1.9 | 37 | 71 | 24
O=C(O)CCC(=O)N1N=C(c2c(-c3ccc(Br)cc3)c3ccccc3[nH]c2=O)CC1c1ccc(Br)cc1 (stereo not drawn) | 33 |  |  | 59 | 23 | 13

SMILES | Ratio IC50 [1] | IC50 [2] [µM] | IC50 [3] [µM] | Ratio IC50 [4] | IC50 [5] [µM] | IC50 [6] [µM]
COc1ccc(C2CC(c3c(-c4ccccc4)c4cc(Cl)ccc4[nH]c3=O)=NN2C(=O)CCC(=O)O)cc1 (stereo not drawn) |  | 28 | 21 |  | 187 | 197
O=C(O)CCC(=O)N1N=C(c2c(-c3ccc(Cl)cc3)c3ccccc3[nH]c2=O)CC1c1ccc(F)cc1 (stereo not drawn) | 14 | 4.1 | 3.4 | 26 | 90 | 47
COc1ccc(C2CC(c3c(O)nc4ccc(Cl)cc4c3-c3ccccc3)=NN2C(=O)CCC(=O)O)cc1 (stereo not drawn) | 9 |  |  | 9 |  | 
O=C(O)CCC(=O)N1N=C(c2c(-c3ccc(F)cc3)c3ccccc3[nH]c2=O)CC1c1ccc(Cl)cc1 (stereo not drawn) | 36 | 1 | 0.58 | 98 | 57 | 21
O=C(O)CCC(=O)N1N=C(c2c(-c3ccc(Cl)cc3)c3ccccc3[nH]c2=O)C[C@@H]1c1ccc(Cl)cc1 | 23 | 2.1 | 1.9 | 49 | 52 | 45
O=C(O)CCC(=O)N1N=C(c2c(-c3ccc(Br)cc3)c3ccccc3[nH]c2=O)CC1c1ccc(Cl)cc1 (stereo not drawn) |  | 0.56 | 0.29 |  | 23 | 10
O=C(O)CCC(=O)N1N=C(c2c(-c3ccc(F)c(F)c3)c3ccccc3[nH]c2=O)CC1c1ccc(Cl)cc1 (stereo not drawn) | 32 | 0.78 | 0.66 | 108 | 71 | 21
O=C(O)CCC(=O)N1N=C(c2c(-c3cccc(C(F)(F)F)c3)c3ccccc3[nH]c2=O)CC1c1ccc(Cl)cc1 (stereo not drawn) | 11 | 3.4 | 2.6 | 18 | 47 | 28
O=C(O)CCCC(=O)N1N=C(c2c(-c3ccc(Br)cc3)c3ccccc3[nH]c2=O)CC1c1ccc(Cl)cc1 (stereo not drawn) | 33 | 0.6 | 0.32 | 91 | 29 | 10
O=C(O)CCC(=O)N1N=C(c2c(-c3ccccc3)c3cc(Cl)ccc3[nH]c2=O)CC1c1ccccc1 (stereo not drawn) |  | 86 | 88 |  |  | 
O=C(O)CCC(=O)N1N=C(c2c(-c3ccc(Cl)cc3)c3ccccc3[nH]c2=O)CC1c1ccc(Br)cc1 (stereo not drawn) | 37 | 0.95 | 0.51 | 67 | 34 | 19
O=C(O)CCCC(=O)N1N=C(c2c(-c3ccccc3)c3cc(Cl)ccc3[nH]c2=O)CC1c1ccc(Br)cc1 (stereo not drawn) | 20 | 6.4 | 4 | 23 | 90 | 78
O=C(O)CCC(=O)N1N=C(c2c(-c3ccc(Cl)c(F)c3)c3ccccc3[nH]c2=O)CC1c1ccc(Cl)cc1 (stereo not drawn) | 23 | 0.91 | 0.53 | 53 | 28 | 12
O=C(O)CCC(=O)N1N=C(c2c(-c3ccc(Cl)cc3)c3ccccc3[nH]c2=O)C[C@H]1c1ccc(Cl)cc1 | 78 | 0.22 |  | 156 | 26 | 13
O=C(O)CCC(=O)N1N=C(c2c(-c3ccc(Cl)c(Cl)c3)c3ccccc3[nH]c2=O)CC1c1ccc(Cl)cc1 (stereo not drawn) | 8 | 0.79 | 0.91 | 22 | 20 | 7.7
O=C(O)CCC(=O)N1N=C(c2c(-c3cccc(Cl)c3)c3ccccc3[nH]c2=O)CC1c1ccc(Cl)cc1 (stereo not drawn) | 20 | 2.1 | 1 | 43 | 43 | 20
O=C(O)CCC(=O)N1N=C(c2c(-c3ccccc3)c3cc(Cl)ccc3[nH]c2=O)CC1c1ccc(F)cc1 (stereo not drawn) | 9 | 23 | 14 | 6 | 87 | 128
O=C(O)/C=C\C(=O)N1N=C(c2c(-c3ccc(Br)cc3)c3ccccc3[nH]c2=O)CC1c1ccc(Cl)cc1 (stereo not drawn) | 21 | 1 | 0.57 | 30 | 17 | 12
